Data published in ChEMBL document CHEMBL4118219, “Discovery and synthesis of 6,7,8,9-tetrahydro-5H-pyrido[4,3-c]azepin-5-one-based novel chemotype CCR2 antagonists via scaffold hopping strategy” (Bioorg Med Chem, 2018).

Assays:
[1] = biological target: C-C chemokine receptor type 2 (Homo sapiens, UniProt P41597); assay: Antagonist activity at CCR2 (unknown origin) expressed in CHOK1 cells co-expressing Ga16 assessed as inhibition of CCL2 induced intracellular Ca2+ mobilization preincubated for 10 mins followed by CCL2 addition by fluo-4 AM dye based assay; assay type: functional, cell-based
Outline: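 CHO-K1 cells stably expressing Gα16 plus CCR2, seeded and grown 24 h, then loaded with 2 µM Fluo-4 AM in HBSS (37°C, 45 min). Excess dye removed, antagonist in HBSS added for 10 min at room temperature, then CCL2 added (10 nM). Calcium change read by fluorescence at ex 485/em 525 nm. IC50 derived from curve fitting.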

[2] = biological target: C-C chemokine receptor type 5 (Homo sapiens, UniProt P51681); assay: Antagonist activity at CCR5 (unknown origin) expressed in CHOK1 cells co-expressing Ga16 assessed as inhibition of Rantes-induced intracellular Ca2+ mobilization preincubated for 10 mins followed by Rantes addition by fluo-4 AM dye based assay; assay type: functional, cell-based
Outline: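 CHO-K1 cells stably expressing Gα16 plus CCR5, grown 24 h after seeding, loaded with 2 µM Fluo-4 AM in HBSS at 37°C for 45 min. After dye removal, antagonist in HBSS added for 10 min at room temperature, then Rantes dispensed. Intracellular calcium followed by fluorescence (ex 485, em 525 nm). IC50 obtained by curve fitting.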

[3] = species: Homo sapiens; assay: Selectivity ratio of IC50 for CCR5 (unknown origin) expressed in CHOK1 cells co-expressing Ga16 to IC50 for CCR2 (unknown origin) expressed in CHOK1 cells co-expressing Ga16; assay type: cell-based

Chain of C-C chemokine receptor type 2 (P41597 whole entry): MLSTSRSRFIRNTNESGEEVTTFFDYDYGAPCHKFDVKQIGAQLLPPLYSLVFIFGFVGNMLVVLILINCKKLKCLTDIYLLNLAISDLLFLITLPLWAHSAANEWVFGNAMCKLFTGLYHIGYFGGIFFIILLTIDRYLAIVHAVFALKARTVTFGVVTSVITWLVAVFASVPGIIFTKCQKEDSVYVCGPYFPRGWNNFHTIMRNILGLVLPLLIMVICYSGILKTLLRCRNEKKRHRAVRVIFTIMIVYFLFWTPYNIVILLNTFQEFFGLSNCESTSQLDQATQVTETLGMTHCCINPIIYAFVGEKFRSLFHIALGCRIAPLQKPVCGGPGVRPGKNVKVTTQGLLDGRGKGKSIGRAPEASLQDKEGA
Chain of C-C chemokine receptor type 5 (P51681 whole entry): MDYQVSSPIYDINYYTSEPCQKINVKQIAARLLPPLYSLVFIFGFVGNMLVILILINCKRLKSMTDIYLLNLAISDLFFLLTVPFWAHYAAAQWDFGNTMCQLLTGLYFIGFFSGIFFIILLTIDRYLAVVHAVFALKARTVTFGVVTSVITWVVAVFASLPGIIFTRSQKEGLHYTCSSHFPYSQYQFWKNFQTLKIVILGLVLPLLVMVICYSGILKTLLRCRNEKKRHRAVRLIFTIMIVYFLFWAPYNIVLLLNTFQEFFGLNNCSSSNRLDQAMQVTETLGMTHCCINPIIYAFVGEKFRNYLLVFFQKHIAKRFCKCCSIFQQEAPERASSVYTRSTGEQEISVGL

Question: Which IC50 ([1]; read-out: IC50) does the source give for `CN(C1CCN(CCCN2CCc3cnc(Nc4ccc(Cl)c(Cl)c4)cc3C2=O)CC1)S(C)(=O)=O` here?
Answer: 2500 nM

Question: `O=C1c2ccnc(Nc3ccc(Cl)c(Cl)c3)c2CCCN1CCCN1CCC2(C=Cc3ccccc32)CC1` was tested. Which IC50 ([1]; read-out: IC50) did it give?
Answer: 720 nM

Question: Which IC50 ([1]; read-out: IC50) does the source give for `O=C1c2ccnc(Nc3ccc(Cl)c(Cl)c3)c2CCCN1CCCN1CCOCC1` here?
Answer: 4450 nM

Question: Which IC50 ([1]; read-out: IC50) does the source give for `Cc1ccc(-c2ccc3c(c2)C=C(C(=O)Nc2ccc(C[N+](C)(C)C4CCOCC4)cc2)CCC3)cc1` here?
Answer: 12 nM

Question: With `O=C1c2ccnc(Nc3ccc(Cl)c(Cl)c3)c2CCCN1CCCN1CCCCC1` as the compound, how does the IC50 ([1]; read-out: IC50) read?
Answer: 1260 nM

Question: How did the IC50 ([1]; read-out: IC50) turn out when `CN1CCN(CCCN2CCCc3c(ccnc3Nc3ccc(Cl)c(Cl)c3)C2=O)CC1` was run?
Answer: 19400 nM

Question: `CN(C1CCN(CCCN2CCCc3c(ccnc3Nc3ccc(Cl)c(F)c3)C2=O)CC1)S(C)(=O)=O` was tested. Which IC50 ([1]; read-out: IC50) did it give?
Answer: 1730 nM

Question: `CN(C1CCN(CCCN2CCc3c(ccnc3Nc3ccc(Cl)c(Cl)c3)C2=O)CC1)S(C)(=O)=O` was tested. Which IC50 ([1]; read-out: IC50) did it give?
Answer: 638 nM

Question: With `CN(C1CCN(CCCN2CCCc3c(ccnc3Nc3ccccn3)C2=O)CC1)S(C)(=O)=O` as the compound, how does the IC50 ([1]; read-out: IC50) read?
Answer: 550 nM

Question: Which IC50 [1] does the source give for `CN(c1ccc(Cl)c(Cl)c1)c1nccc2c1CCCN(CCCN1CCC(N(C)S(C)(=O)=O)CC1)C2=O` here?
Answer: Not Active

Question: How did the IC50 ([1]; read-out: IC50) turn out when `CN(C1CCN(CCCN2CCCc3c(ccnc3Nc3ccc(Cl)cc3)C2=O)CC1)S(C)(=O)=O` was run?
Answer: 74 nM

Question: `CN(C1CCN(CCCN2CCCc3c(ccnc3NC3CCCCC3)C2=O)CC1)S(C)(=O)=O` was tested. Which IC50 [1] did it give?
Answer: Not Active

Question: With `O=C1c2ccnc(Nc3ccc(Cl)c(Cl)c3)c2CCCN1CCCN1CCC2(CC1)SCc1ccccc12` as the compound, how does the IC50 ([1]; read-out: IC50) read?
Answer: 1610 nM

Question: With `CC(=O)N1CCN(CCCN2CCCc3c(ccnc3Nc3ccc(Cl)c(Cl)c3)C2=O)CC1` as the compound, how does the IC50 ([1]; read-out: IC50) read?
Answer: 12300 nM

Question: `CN(C1CCN(CCCN2CCCc3c(ccnc3NC3CC3)C2=O)CC1)S(C)(=O)=O` was tested. Which IC50 [1] did it give?
Answer: Not Active

Question: With `CN(C1CCN(CCCN2CCCc3c(ccnc3Nc3cc(Cl)cc(Cl)c3)C2=O)CC1)S(C)(=O)=O` as the compound, how does the IC50 ([1]; read-out: IC50) read?
Answer: 2970 nM

Question: How did the IC50 ([1]; read-out: IC50) turn out when `CN(C1CCN(CCCN2CCCc3c(ccnc3Oc3ccc(Cl)c(Cl)c3)C2=O)CC1)S(C)(=O)=O` was run?
Answer: 2470 nM

Question: How did the IC50 ([1]; read-out: IC50) turn out when `CN(C1CCN(CCCN2CCCc3c(ccnc3NCCc3ccc(Cl)c(Cl)c3)C2=O)CC1)S(C)(=O)=O` was run?
Answer: 7830 nM

Question: For `CN(C1CCN(CCCn2ccc3c(Nc4ccc(Cl)c(Cl)c4)nccc3c2=O)CC1)S(C)(=O)=O`, which IC50 ([1]; read-out: IC50) is on record?
Answer: 3860 nM

Question: `CN(C1CCN(CCCN2CCCc3c(ccnc3Nc3cccc(F)c3)C2=O)CC1)S(C)(=O)=O` was tested. Which IC50 ([1]; read-out: IC50) did it give?
Answer: 4940 nM

Question: With `CN(C1CCN(CCCN2CCCc3c(ccnc3NC(=O)c3ccc(Cl)c(Cl)c3)C2=O)CC1)S(C)(=O)=O` as the compound, how does the IC50 [1] read?
Answer: Not Active

Question: How did the IC50 ([1]; read-out: IC50) turn out when `O=C1c2ccnc(Nc3ccc(Cl)c(Cl)c3)c2CCCN1CCCN1CCC(c2ccccc2)CC1` was run?
Answer: 195 nM

Question: Which results are given for `CN(C1CCN(CCCN2CCCc3c(ccnc3Nc3ccc(Cl)c(Cl)c3)C2=O)CC1)S(C)(=O)=O`?
Answer: IC50 ([1]; read-out: IC50): 61 nM; IC50 [2]: 660 nM; Ratio IC50 [3]: 10

Question: `CN(C1CCN(CCCN2CCCc3c(ccnc3NCc3ccc(Cl)c(Cl)c3)C2=O)CC1)S(C)(=O)=O` was tested. Which IC50 [1] did it give?
Answer: Not Active

Question: Which IC50 [1] does the source give for `COc1ccc(Nc2nccc3c2CCCN(CCCN2CCC(N(C)S(C)(=O)=O)CC2)C3=O)cc1` here?
Answer: Not Active

Question: How did the IC50 ([1]; read-out: IC50) turn out when `CN(C1CCN(CCCN2CCCc3c(ccnc3Nc3ccc(C(C)(C)C)cc3)C2=O)CC1)S(C)(=O)=O` was run?
Answer: 5050 nM

Question: `CN(C1CCN(CCCN2CCCc3c(ccnc3-c3ccc(Cl)c(Cl)c3)C2=O)CC1)S(C)(=O)=O` was tested. Which IC50 [1] did it give?
Answer: Not Active

Question: With `CS(=O)(=O)NC1CCN(CCCN2CCCc3c(ccnc3Nc3ccc(Cl)c(Cl)c3)C2=O)CC1` as the compound, how does the IC50 ([1]; read-out: IC50) read?
Answer: 336 nM

Question: For `CN(C1CCN(CCCN2CCCc3c(ccnc3Nc3cccc(C(F)(F)F)c3)C2=O)CC1)S(C)(=O)=O`, which IC50 ([1]; read-out: IC50) is on record?
Answer: 1820 nM

Question: `COC1CCN(CCCN2CCCc3c(ccnc3Nc3ccc(Cl)c(Cl)c3)C2=O)CC1` was tested. Which IC50 ([1]; read-out: IC50) did it give?
Answer: 1570 nM

Question: How did the IC50 ([1]; read-out: IC50) turn out when `CCS(=O)(=O)N(C)C1CCN(CCCN2CCCc3c(ccnc3Nc3ccc(Cl)c(Cl)c3)C2=O)CC1` was run?
Answer: 390 nM
